Among the data in ChEMBL document CHEMBL1121906, “2-(Aminomethyl)phenols, a new class of saluretic agents. 2. Synthesis and pharmacological properties of the 5-aza isostere of 2-(aminomethyl)-4-(1,1-dimethylethyl)-6-iodophenol” (1981) are Diuretic effects, Duration and Max fall values, retold here.

In test [1] the test system is Rattus norvegicus. In words: The saluretic (Na+)effect of compound was measured in rats after oral administration at 81 mg/kg dose. It counts as functional.
In test [2] the test system is Rattus norvegicus. In words: The saluretic(K+) effect of compound was measured in rats after oral administration at 27 mg/kg dose; K+mequiv*100/cage=14. It counts as functional.
Test [3] concerns Canis familiaris. The test is described as follows: The saluretic(K+) effect of compound was measured in dogs after iv administration at 5 mg/kg dose; K+mequiv/min=20.
Test [4] has as its system Rattus norvegicus. In words: The saluretic(Cl-) effect of compound was measured in rats after oral administration at 27 mg/kg dose; Cl-mequiv*100/cage=14. It counts as functional.
For test [5], the species on record is Rattus norvegicus. The test is described as follows: Duration of effect was measured in hypertensive rat. It counts as functional. An outline of the steps: (§1)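 Spontaneously hypertensive rats received the compound orally. The read-out was the maximum fall in mean arterial pressure (mmHg ± SE) and the duration of effect in hours. The number of rats varied by treatment, and the protocol follows an earlier report.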

Test [6] concerns Rattus norvegicus. In words: Saluretic(Na+) effect of compound was measured in rats after oral administration at 3 mg/kg dose; Na+ mequiv*100/cage. It counts as functional.
Test [7] relates to Rattus norvegicus. In words: The saluretic(Cl-) effect of compound was measured in rats after oral administration at 81 mg/kg dose. It counts as functional.
Test [8] relates to Rattus norvegicus. In words: Mean arterial pressure was measured in hypertensive rat at dose of 20 mg/kg, po. It counts as functional, Artery. An outline of the steps:
as §1

Test [9] relates to Rattus norvegicus. In words: The saluretic (Na+) effect of compound was measured in rats after oral administration at 27 mg/kg dose; Na+ mequiv*100/cage. The test is classed as functional.
Test [10] deals with Rattus norvegicus. The test is described as follows: The saluretic(Na+) effect of compound was measured in rats after oral administration at 27 mg/kg dose; Na+ mequiv*100/cage. It counts as functional.
Test [11] deals with Rattus norvegicus. The test is described as follows: The saluretic(K+) effect of compound was measured in rats after oral administration at 3 mg/kg dose. It counts as functional.
Test [12] concerns Rattus norvegicus. In words: The saluretic(Cl-) effect of compound was measured in rats after oral administration at 3 mg/kg dose. It counts as functional.
In test [13] the test system is Canis familiaris. The test is described as follows: The saluretic(Cl-) effect of compound was measured in dogs after iv administration at 5 mg/kg dose; Cl-mequiv/min=303.
Test [14] deals with Rattus norvegicus. The test is described as follows: The saluretic(K+) effect of compound was measured in rats after oral administration at 81 mg/kg dose. The test is classed as functional.
Test [15] has as its system Canis familiaris. In words: The saluretic(Na+) effect of compound was measured in dogs after iv administration at 5 mg/kg dose; Na+ mequiv/min=279.
The test system of test [16] is Rattus norvegicus. The test is described as follows: Mean arterial pressure was measured in hypertensive rat at dose of 20 mg/kg, ip. The note with it: route intraperitoneal.
The subject of test [17] is Rattus norvegicus. In words: The saluretic (Na+) effect of compound was measured in rats after oral administration at 81 mg/kg dose; Na+ mequiv*100/cage. It counts as functional.
Test [18] has as its system Rattus norvegicus. The test is described as follows: The saluretic(K+) effect of compound was measured in rats after oral administration at 3 mg/kg dose; K+ mequiv x 100/cage=14. The test is classed as functional.
The test system of test [19] is Canis familiaris. In words: The saluretic(Cl-) effect of compound was measured in dogs after iv administration at 3 mg/kg dose; Cl-mequiv/min=303. The test is classed as functional, Canis lupus familiaris.
The test system of test [20] is Rattus norvegicus. In words: Saluretic(Na+) effect of compound was measured in rats after oral administration at 3 mg/kg dose; Na+ mequiv x 100/cage. The test is classed as functional.
The test system of test [21] is Rattus norvegicus. The test is described as follows: The saluretic(K+) effect of compound was measured in rats after oral administration at 9 mg/kg dose; K+mequiv*100/cage=14. It counts as functional.
For test [22], the system named is Rattus norvegicus. The test is described as follows: The saluretic(K+) effect of compound was measured in rats after oral administration at 81 mg/kg dose; K+mequiv*100/cage=14. It counts as functional.
The subject of test [23] is Rattus norvegicus. The test is described as follows: The saluretic(Cl-) effect of compound was measured in rats after oral administration at 9 mg/kg dose; Cl-mequiv*100/cage=14. It counts as functional.
The subject of test [24] is Canis familiaris. The test is described as follows: The saluretic(K+) effect of compound was measured in dogs after iv administration at 3 mg/kg dose; K+mequiv/min=20. It counts as functional, Canis lupus familiaris.
Test [25] deals with Rattus norvegicus. The test is described as follows: The saluretic(Cl-) effect of compound was measured in rats after oral administration at 81 mg/kg dose; Cl-mequiv*100/cage=14. It counts as functional.
Test [26] has as its system Rattus norvegicus. The test is described as follows: The saluretic (Na+) effect of compound was measured in rats after oral administration at 9 mg/kg dose; Na+ mequiv*100/cage. It counts as functional.
The test system of test [27] is Rattus norvegicus. In words: The saluretic(Cl-) effect of compound was measured in rats after oral administration at 3 mg/kg dose; Cl- mequiv x 100/cage =14. The test is classed as functional.
Test [28] has as its system Canis familiaris. The test is described as follows: The saluretic(Na+) effect of compound was measured in dogs after iv administration at 3 mg/kg dose; Na+ mequiv/min=279. The test is classed as functional, Canis lupus familiaris.
The test system of test [29] is Rattus norvegicus. In words: The saluretic(K+) effect of compound was measured in rats after oral administration at 3 mg/kg dose; K+mequiv*100/cage=14. It counts as functional.
The test system of test [30] is Rattus norvegicus. The test is described as follows: The saluretic(Cl-) effect of compound was measured in rats after oral administration at 3 mg/kg dose; Cl-mequiv*100/cage=14. The test is classed as functional.
Test [31] concerns Canis familiaris. The test is described as follows: The saluretic(K+) effect of compound was measured in dogs after iv administration at 2 mg/kg dose; K+mequiv/min=20. It counts as functional, Canis lupus familiaris.
Test [32] relates to Canis familiaris. In words: The saluretic(Cl-) effect of compound was measured in dogs after iv administration; Cl-mequiv/min=303.
The subject of test [33] is Canis familiaris. In words: The saluretic(Na+) effect of compound was measured in dogs after iv administration at 2 mg/kg dose; Na+ mequiv/min=279. The test is classed as functional, Canis lupus familiaris.
The species entered for test [34] is Rattus norvegicus. The test is described as follows: Duration of effect was measured in hypertensive rat. It counts as functional. An outline of the steps:
as §1

Where “and” joins values, the source holds several entries; their conditions need not be identical. Identical values can stand only once.

`CC(C)(C)c1cc(CN)c(O)c(I)n1`: the Diuretic effects with Rattus norvegicus [1] was 330; with Rattus norvegicus [2] (27 mg/kg), 63 and 83; with Canis familiaris [3], 48; with Rattus norvegicus [4] (27 mg/kg) it was 351 and 444; in the test on Rattus norvegicus [6], 178; with Rattus norvegicus [7], 528. Moreover, the Diuretic effects in the test on Rattus norvegicus [9] is 276; in the test with Rattus norvegicus [10], 276; in the test with Rattus norvegicus [11], 51; with Rattus norvegicus [12] it was 279; in the test on Canis familiaris [13], 729; with Rattus norvegicus [14], 108. In addition, the Diuretic effects in the test with Canis familiaris [15] was determined as 611. In the test filed under Rattus norvegicus [5], this molecule showed a Duration of more than 24 h. In addition, the Max fall in the test on Rattus norvegicus [8] (dose 20 mg/kg) is recorded as 13 mmHg.

For the molecule `CC(C)(C)c1cc(CN)c(O)cn1`, the Max fall in the test with Rattus norvegicus [16] was found to be 12 mmHg. Also, the Diuretic effects is given as 15 in the test with Rattus norvegicus [2]; 63 in the test with Rattus norvegicus [17]; 37 with Rattus norvegicus [4]; 14 in the test on Rattus norvegicus [18]; 303 with Canis familiaris [19]; 14 with Rattus norvegicus [20]. Also, the Diuretic effects with Rattus norvegicus [21] is reported as 7; in the test with Rattus norvegicus [9], 22; with Rattus norvegicus [22], 23; in the test with Rattus norvegicus [23] it was 11; with Canis familiaris [24], 20; with Rattus norvegicus [25], 98. The figures for the Diuretic effects in the test on Rattus norvegicus [26], in the test with Rattus norvegicus [27] and with Canis familiaris [28] were 8, 14 and 279, respectively.

As for `CC(C)(C)c1cc(I)c(O)c(CN)c1`, the Diuretic effects stood at 88 in the test on Rattus norvegicus [2]; 351 in the test on Rattus norvegicus [17]; 435 with Rattus norvegicus [4]; 822 in the test on Canis familiaris [19]; 146 in the test with Rattus norvegicus [6]; 77 with Rattus norvegicus [21]. Moreover, the Diuretic effects with Rattus norvegicus [9] was 319; with Rattus norvegicus [22] it was 99; with Rattus norvegicus [29], 51; in the test with Rattus norvegicus [30] it was 211; with Rattus norvegicus [23], 364; with Canis familiaris [24], 66. In addition, the values for the Diuretic effects in the test on Rattus norvegicus [25], in the test with Rattus norvegicus [26] and in the test with Canis familiaris [28] were 489, 270 and 716, respectively. The same molecule returned a Max fall in the test on Rattus norvegicus [8] (dose 0.312 mg/kg, in the assay text read “0.312 mg/kg” for “20 mg/kg”) of 26 mmHg.

With `NS(=O)(=O)c1cc(C(=O)O)c(NCc2ccco2)cc1Cl` [FUROSEMIDE], the Diuretic effects with Rattus norvegicus [2] is 55; in the test with Rattus norvegicus [17], 244; in the test on Rattus norvegicus [4] (27 mg/kg), 213 and 370; with Canis familiaris [31], 141; in the test on Rattus norvegicus [21], 14; in the test on Rattus norvegicus [9] it was 125. Also, the Diuretic effects in the test with Canis familiaris [32] worked out at 1081; with Rattus norvegicus [22] it was 77; in the test with Canis familiaris [33], 960; in the test on Rattus norvegicus [23] it was 22; in the test on Rattus norvegicus [26], 7. For the same molecule, in the test on Rattus norvegicus [8] (dose 30 mg/kg, in the assay text read “30 mg/kg” for “20 mg/kg”), the Max fall is 12 mmHg.

`NS(=O)(=O)c1cc2c(cc1Cl)NCNS2(=O)=O` [HYDROCHLOROTHIAZIDE]: the Diuretic effects worked out at 34 in the test with Rattus norvegicus [2]; 156 in the test on Rattus norvegicus [4]; 156 in the test on Canis familiaris [19]; 37 in the test on Rattus norvegicus [22]; 34 with Rattus norvegicus [29]; 154 in the test with Rattus norvegicus [30]. Further, the Diuretic effects in the test on Canis familiaris [24] worked out at 33; in the test with Rattus norvegicus [25], 143; in the test with Canis familiaris [28] it was 166. Also, the Duration in the test filed under Rattus norvegicus [34] was <8 h and 12 h. The Max fall with Rattus norvegicus [8] (dose 20 mg/kg) was determined as 25 mmHg.
